Source: ChEMBL document CHEMBL5724801, “EUbOPEN Chemogenomics Library - Multiplex” (2024)
Values joined by “and” are separate entries in the source; they are usually repeats but may differ in a detail not shown here. Identical values can stand only once.

System: Fibroblast
Assay: Multiplex assay against human fibroblast
Type: toxicity, cell-based
Procedure, shortened: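 Live cells carried four stains from seeding: Hoechst33342, BioTracker Green Microtubule Cytoskeleton Dye, MitoTracker Red and Annexin V Alexa Fluor 680. They were imaged on a CQ1 microscope at 37°C and 5% CO2 after compound addition. Using CellPathfinder machine-learning gating, cells were split into Hoechst high-intensity objects or normal cells, normal cells into healthy, pyknosed or fragmented nuclei, and pyknosed cells into mitotic or apoptotic; tubulin, mitochondrial-mass and membrane-permeability phenotypes are per cents of healthy-nucleus cells.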

[1] = 12 h, 1 µM, compound concentration 1 uM
[2] = 12 h, 10 µM, compound concentration 10 uM
[3] = 24 h, 1 µM, compound concentration 1 uM
[4] = 24 h, 10 µM, compound concentration 10 uM
[5] = 48 h, 1 µM, compound concentration 1 uM
[6] = 48 h, 10 µM, compound concentration 10 uM

CCCCCCNC(=O)Nc1ccc(S(=O)(=O)Nc2ccc(CCNC[C@H](O)COc3ccc(O)cc3)cc2)cc1 [L-755507]
Population Apoptotic (%) [1]: 40% and 46% | Population Fragmented Nuclei (%) [1]: 27% and 21% | Population Healthy Nuclei (%) [1]: 59% | Population Hoechst High Intensity Objects (%) [1]: 1% and 3% | Population Membrane Permeable-Phenotype (%) [1]: 3% | Population Mitochondria Different-Phenotype (%) [1]: 6% and 3% | Population Mitotic Cells (%) [1]: 60% and 53% | Population Normal (%) [1]: 98% and 96% | Population Pyknosed Nuclei (%) [1]: 12% and 19% | Population Tubulin-Different-Phenotype (%) [1]: 34% and 36% | Total Cell Count [1]: 198 and 160 | Population Apoptotic (%) [2]: 45% and 42% | Population Fragmented Nuclei (%) [2]: 17% and 34% | Population Healthy Nuclei (%) [2]: 72% and 48% | Population Hoechst High Intensity Objects (%) [2]: 5% | Population Membrane Permeable-Phenotype (%) [2]: 0% and 1% | Population Mitochondria Different-Phenotype (%) [2]: 10% and 19% | Population Mitotic Cells (%) [2]: 54% and 57% | Population Normal (%) [2]: 94% | Population Pyknosed Nuclei (%) [2]: 10% and 17% | Population Tubulin-Different-Phenotype (%) [2]: 47% and 64% | Total Cell Count [2]: 218 and 172 | Population Apoptotic (%) [3]: 31% and 39% | Population Fragmented Nuclei (%) [3]: 26% | Population Healthy Nuclei (%) [3]: 63% and 59% | Population Hoechst High Intensity Objects (%) [3]: 1% and 2% | Population Membrane Permeable-Phenotype (%) [3]: 0% and 3% | Population Mitochondria Different-Phenotype (%) [3]: 3% and 12% | Population Mitotic Cells (%) [3]: 68% and 60% | Population Normal (%) [3]: 98% and 97% | Population Pyknosed Nuclei (%) [3]: 9% and 13% | Population Tubulin-Different-Phenotype (%) [3]: 27% and 44% | Total Cell Count [3]: 196 and 176 | Population Apoptotic (%) [4]: 72% and 50% | Population Fragmented Nuclei (%) [4]: 21% and 38% | Population Healthy Nuclei (%) [4]: 70% and 51% | Population Hoechst High Intensity Objects (%) [4]: 8% and 4% | Population Membrane Permeable-Phenotype (%) [4]: 0% and 3% | Population Mitochondria Different-Phenotype (%) [4]: 8% and 19% | Population Mitotic Cells (%) [4]: 27% and 50% | Population Normal (%) [4]: 91% and 95% | Population Pyknosed Nuclei (%) [4]: 8% and 9% | Population Tubulin-Different-Phenotype (%) [4]: 38% and 65% | Total Cell Count [4]: 232 and 168 | Population Apoptotic (%) [5]: 62% and 53% | Population Fragmented Nuclei (%) [5]: 28% and 33% | Population Healthy Nuclei (%) [5]: 63% and 58% | Population Hoechst High Intensity Objects (%) [5]: 3% and 4% | Population Membrane Permeable-Phenotype (%) [5]: 0% and 1% | Population Mitochondria Different-Phenotype (%) [5]: 4% and 6% | Population Mitotic Cells (%) [5]: 37% and 46% | Population Normal (%) [5]: 96% and 95% | Population Pyknosed Nuclei (%) [5]: 8% | Population Tubulin-Different-Phenotype (%) [5]: 31% and 33% | Total Cell Count [5]: 201 and 170 | Population Apoptotic (%) [6]: 79% and 71% | Population Fragmented Nuclei (%) [6]: 19% and 42% | Population Healthy Nuclei (%) [6]: 69% and 53% | Population Hoechst High Intensity Objects (%) [6]: 6% and 3% | Population Membrane Permeable-Phenotype (%) [6]: 1% and 5% | Population Mitochondria Different-Phenotype (%) [6]: 8% and 11% | Population Mitotic Cells (%) [6]: 20% and 28% | Population Normal (%) [6]: 93% and 96% | Population Pyknosed Nuclei (%) [6]: 10% and 3% | Population Tubulin-Different-Phenotype (%) [6]: 49% and 55% | Total Cell Count [6]: 240 and 184

CN1CCN2c3ncccc3Cc3ccccc3C2C1 (centres undefined) [MIRTAZAPINE]
Population Apoptotic (%) [1]: 44% and 33% | Population Fragmented Nuclei (%) [1]: 10% and 24% | Population Healthy Nuclei (%) [1]: 77% and 47% | Population Hoechst High Intensity Objects (%) [1]: 3% | Population Membrane Permeable-Phenotype (%) [1]: 0% and 4% | Population Mitochondria Different-Phenotype (%) [1]: 6% and 5% | Population Mitotic Cells (%) [1]: 56% and 66% | Population Normal (%) [1]: 96% | Population Pyknosed Nuclei (%) [1]: 12% and 27% | Population Tubulin-Different-Phenotype (%) [1]: 24% and 45% | Total Cell Count [1]: 213 and 156 | Population Apoptotic (%) [2]: 44% and 28% | Population Fragmented Nuclei (%) [2]: 19% and 27% | Population Healthy Nuclei (%) [2]: 69% and 40% | Population Hoechst High Intensity Objects (%) [2]: 1% and 6% | Population Membrane Permeable-Phenotype (%) [2]: 0% and 16% | Population Mitochondria Different-Phenotype (%) [2]: 8% and 7% | Population Mitotic Cells (%) [2]: 55% and 71% | Population Normal (%) [2]: 98% and 93% | Population Tubulin-Different-Phenotype (%) [2]: 30% and 60% | Total Cell Count [2]: 168 and 140 | Population Apoptotic (%) [3]: 47% and 48% | Population Healthy Nuclei (%) [3]: 82% and 50% | Population Hoechst High Intensity Objects (%) [3]: 5% and 0% | Population Membrane Permeable-Phenotype (%) [3]: 0% and 10% | Population Mitochondria Different-Phenotype (%) [3]: 5% and 10% | Population Mitotic Cells (%) [3]: 52% and 51% | Population Normal (%) [3]: 94% and 99% | Population Pyknosed Nuclei (%) [3]: 10% and 23% | Population Tubulin-Different-Phenotype (%) [3]: 31% and 36% | Total Cell Count [3]: 201 and 153 | Population Apoptotic (%) [4]: 50% and 46% | Population Fragmented Nuclei (%) [4]: 19% and 29% | Population Healthy Nuclei (%) [4]: 72% and 46% | Population Hoechst High Intensity Objects (%) [4]: 4% and 5% | Population Membrane Permeable-Phenotype (%) [4]: 0% and 15% | Population Mitochondria Different-Phenotype (%) [4]: 9% and 1% | Population Mitotic Cells (%) [4]: 50% and 53% | Population Normal (%) [4]: 95% and 94% | Population Tubulin-Different-Phenotype (%) [4]: 30% and 68% | Total Cell Count [4]: 186 and 136 | Population Apoptotic (%) [5]: 60% and 50% | Population Fragmented Nuclei (%) [5]: 15% and 36% | Population Healthy Nuclei (%) [5]: 73% and 45% | Population Hoechst High Intensity Objects (%) [5]: 7% and 2% | Population Membrane Permeable-Phenotype (%) [5]: 0% and 11% | Population Mitochondria Different-Phenotype (%) [5]: 4% and 12% | Population Mitotic Cells (%) [5]: 39% and 50% | Population Normal (%) [5]: 92% and 97% | Population Pyknosed Nuclei (%) [5]: 11% and 17% | Population Tubulin-Different-Phenotype (%) [5]: 31% and 56% | Total Cell Count [5]: 213 and 161 | Population Apoptotic (%) [6]: 66% and 33% | Population Fragmented Nuclei (%) [6]: 17% and 46% | Population Healthy Nuclei (%) [6]: 73% and 41% | Population Hoechst High Intensity Objects (%) [6]: 5% and 2% | Population Membrane Permeable-Phenotype (%) [6]: 0% and 8% | Population Mitochondria Different-Phenotype (%) [6]: 9% and 2% | Population Mitotic Cells (%) [6]: 33% and 66% | Population Normal (%) [6]: 94% and 97% | Population Pyknosed Nuclei (%) [6]: 9% and 12% | Population Tubulin-Different-Phenotype (%) [6]: 36% and 60% | Total Cell Count [6]: 176 and 120
